# From PubChem BioAssay
# This is a sample that favours compounds with a hit; in the whole collection about 0.64% have one here.
# PMI act hi M6P: activators of human phosphomannose isomerase at near-saturating mannose 6-phosphate | activation factor at 20 µM | 190,000 compounds, 0.34% hits | P34949 | coupled PMI enzyme assay, resazurin fluorescence, 20 min; hits give high values; 1 = untreated enzyme, 0 = substrate-free blank | AID 1216;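 active = activation factor of 2 or more at 20 µM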
#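 Test system: human phosphomannose isomerase with PGI, G6PDH, diaphorase coupling enzymes; amount: 15 ng/mL PMI; incubation: enzyme reaction with compound 20 min at room temperature; technique: resorufin fluorescence (Ex 544/Em 590 nm) from resazurin via diaphorase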
# TNAP act hi DEA: TNAP (human) activation, high acceptor | AID 1136 | activation factor at 20 µM | 200,000 tested, under 10 active | purified TNAP, CDP-star luminescence, 1 M DEA, 30 min; hits give high values; 0 = EDTA background, 1 = DMSO-only activity;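 active = activation factor at least 2 at 20 µM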
# Target sequence (P05186 whole entry, looked up): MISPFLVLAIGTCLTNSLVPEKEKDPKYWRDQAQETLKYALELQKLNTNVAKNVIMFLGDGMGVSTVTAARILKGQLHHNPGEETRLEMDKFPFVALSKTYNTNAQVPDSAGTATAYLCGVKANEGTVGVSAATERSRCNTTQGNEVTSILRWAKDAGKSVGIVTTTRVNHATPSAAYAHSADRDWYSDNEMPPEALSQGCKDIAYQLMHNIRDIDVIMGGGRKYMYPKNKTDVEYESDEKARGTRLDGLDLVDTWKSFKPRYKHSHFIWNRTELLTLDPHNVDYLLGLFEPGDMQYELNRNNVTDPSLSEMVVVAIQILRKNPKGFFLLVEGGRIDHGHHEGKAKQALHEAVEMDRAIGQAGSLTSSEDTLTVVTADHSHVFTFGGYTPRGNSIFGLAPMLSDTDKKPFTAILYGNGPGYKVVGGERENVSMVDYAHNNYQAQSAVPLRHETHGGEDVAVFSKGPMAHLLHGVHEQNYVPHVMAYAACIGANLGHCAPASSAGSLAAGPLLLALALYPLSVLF
#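 system = human TNAP | amount = enzyme diluted 1/800 final | reagent = 100 µM CDP-star substrate | signal = luminescent substrate turnover signal | dosing = one dose, 20 µM | benchmarks = EDTA negative control, DMSO positive control | measure = activation factor | timing = 30 min reaction, room temperature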
# TNAP inh hi DEA: blocks human TNAP under high phosphate acceptor concentration; P05186; purified TNAP, CDP-star luminescence, 1 M DEA; inhibition, % at 20 µM; 200,000 compounds, 0.03% hits;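 active = over 50% inhibition of tissue-nonspecific alkaline phosphatase at 20 µM in the single-dose screen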;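 also: plate controls were DMSO wells for no effect and EDTA-quenched wells as full inhibition for full effect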
# TNAP inh noacc: blocks human TNAP activity with no phosphate acceptor present; inhibition, % at 20 µM; purified TNAP, CDP-star luminescence, 30 min; 200,000 compounds, 0.26% hits; AID 1012;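 active = tissue-nonspecific alkaline phosphatase inhibition above about 50% at 20 µM in the single-dose screen, limit read from the data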;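 also: 0% = DMSO negative control and 100% = EDTA positive control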
# PMI act: increases human mannose-6-phosphate isomerase activity. purified human PMI, coupled resazurin fluorescence, 20 min; hits give high values; 1 = vehicle control, 0 substrate-free wells. activation factor at 20 µM. 190,000 compounds, 0.005% hits. P34949;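 active = activation factor of 2 or more at 20 µM, relative to plate controls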
# * hit, by the source's call.
SMILES,PMI act hi M6P,TNAP act hi DEA,TNAP inh hi DEA,TNAP inh noacc,PMI act
O=C(c1cccnc1)n1nc(-c2ccco2)nc1NCc1cccs1,1,1,-1.9,63.3*,1.1
CCOC(=O)C1=C(C)NC2=C(C(=O)CC(C)(C)C2)C1c1ccc2c(c1)CCCN2C (stereo not drawn),2*,1,0.7,-3.6,1.5
CC1CC(C)(C)N(C(=O)CN2C(=O)c3ccccc3C2=O)c2ccccc21 (stereo not drawn),1,1,-1.1,-5.4,1
Cc1ccc(NC(=O)CSc2nnc(Cc3cccn3C)n2-c2ccc(F)cc2)c(C)c1,1,1.1,-5.1,-13.2,1
CCN(CC)C(=O)c1ccc2nc3ccccc3nc2c1,2.2*,1,-0.3,-7.3,1.6
Cc1nnc(Nc2ccc(C(=O)N3CCOCC3)cc2)c2ccccc12,0.9,1,1.7,-5.0,0.9
CCOC(=O)C1C(=O)Nc2nc3ccccc3n2C1C(C)C (stereo not drawn),1,1,-0.4,91.7*,0.9
C=CCOc1c(Br)cc(/C=N/n2c(CC)n[nH]c2=S)cc1Br,1.2,0.8,16.0,58.7*,1.2
Cn1cnnc1SCC(=O)c1ccc2c(c1)OCCO2,1.1,1,-4.9,-2.9,1
COC(=O)c1c(-c2ccc(C)cc2)csc1NC(=S)NC(=O)c1cc(OC)cc(OC)c1,0.9,1,1.8,-12.3,0.8
C/C(=N\NC(=O)c1ccc([N+](=O)[O-])cc1)c1cc2ccccc2oc1=O,1.1,0.9,14.1,-2.0,1.1
CCOC(=O)C1=C(C)NC2=C(C(=O)CC(C)(C)C2)C1c1ccc(N(C)C)cc1 (stereo not drawn),1.5,1,0.6,-9.7,1.2
CCN=C1NN=C(c2cc(C)n(CCc3ccccc3)c2C)CS1,2.2*,1,-1.2,-15.6,1.6
CC1(c2ccccc2)NC(=S)N2C1NC(=S)N2c1ccccc1 (stereo not drawn),1.2,1,0.9,-35.7,1.1
COC(=O)C1=NN(C(C)=O)C2(CC(=O)N(c3cc(C)cc(C)c3)C2=O)C1 (stereo not drawn),1.1,1,-3.2,0.1,1.1
Cc1ccc(NC(=O)C2CCN(S(=O)(=O)c3c(C)n[nH]c3C)CC2)nc1,0.8,1.1,-9.3,55.3*,1
C/C(=N\Nc1ccc(Cl)c(Cl)c1)c1ccc(-n2ccnc2)cc1,2.6*,1,-2.7,1.9,1.7
COC(=O)C(C)Sc1ccc2nnc(CCNS(=O)(=O)c3ccccc3)n2n1 (stereo not drawn),0.9,1,-4.9,-5.9,1
Cc1c2cc(O)c(=O)cc-2oc2cc(O)c(O)cc12,0.7,0.8,17.9,57.4*,0.5
NNc1nc(-c2ccccc2)cs1,2*,0.9,6.9,-10.6,1.6
S=C1NC2(CCCCC2)NN1c1ccccc1,2.9*,1,-4.2,-9.8,1.8
COc1ccc(-c2[nH]ncc2C=O)cc1,1.1,1,2.9,69.9*,1
FC(F)(F)c1nnc2ccc(-n3ccnc3)nn12,1,1,-2.5,-15.6,1.1
CSC1=NC(C(Cl)(Cl)Cl)N=C(c2ccc(C)cc2)N1 (stereo not drawn),2.3*,1,-0.4,-6.5,1.9
Cc1cc(/C=C2/C(=N)N3C(=NC2=O)SN=C3S(C)(=O)=O)c(C)n1-c1ccc(F)cc1,1.3,1,-3.1,-1.2,1.4
SMILES,PMI act hi M6P,TNAP act hi DEA,TNAP inh hi DEA,TNAP inh noacc,PMI act
CC(C)(C)c1ccc(-c2nc(C=O)c3ccccn23)cc1,1,1,-3.1,-8.3,1
CCCCC(=O)Nc1cc(OCC)c(NC(=S)NC)cc1OCC,0.6,1.1,-5.4,-10.7,1
O=C1CC(c2ccc(F)cc2)Sc2ccccc2N1 (stereo not drawn),0.9,1,0.7,-2.7,0.9
COc1ccccc1NC(=O)COC(=O)C1CC2C=CC1C2 (stereo not drawn),0.9,1,-1.1,-8.0,0.9
CCC1N=C(SC)NC(C)=C1C(=O)c1ccccc1 (stereo not drawn),1.7,1,-2.5,-11.9,1.4
Cc1ccc2nc(C)c(C(=O)N/N=C/c3ccc(C(=O)O)cc3)cc2c1,0.9,1.1,-7.1,-8.7,0.9
COc1ccc(OCc2nnc3n2N=C(c2ccc(OC)cc2)CS3)cc1,1,1,-2.7,5.5,1.1
N#Cc1c2c(c(-c3ccccc3Cl)[nH]c1=S)CCCC2,2.4*,1.1,-6.0,-2.7,1.6
Oc1ccc(/C=N/Nc2cc(N3CCOCC3)nc(N3CCOCC3)n2)cc1O,0.4,0.9,9.4,67.2*,0.2
C=CCOc1cccc(C2/C(=C(/O)c3ccc(F)cc3)C(=O)C(=O)N2CCN2CCOCC2)c1 (stereo not drawn),1.1,1,-3.0,-7.6,1.2
CC(=O)N/C(=C/c1ccc2c(c1)OCO2)C(=O)NCc1ccccc1,1,1,-0.8,66.6*,0.9
CCOC(=O)CSc1n[nH]c(NC(C)=O)n1,1,1.1,-6.8,-7.3,1
Oc1ccc(/C=N/NC(=S)Nc2cccnc2)cc1O,0.9,0.8,19.7,77.7*,0.6
COc1ccc(-c2nc3ccccc3[nH]2)cc1,1,1,0.7,-17.8,1
Cc1ccc(NN=C2c3ccccc3-c3ccccc32)cc1,2.2*,1,3.0,7.6,1.3
Cc1cccc(C)c1OCC(=O)N1CC2(C)CC1CC(C)(C)C2 (stereo not drawn),1,1,-1.5,2.5,1
C(=N\Nc1ccccc1)/c1ccc(N2CCOCC2)cc1,2.2*,1,-2.9,-5.0,1.3
O=C(O)c1cccc(N/N=C/C2=C(Cl)c3cc(Cl)ccc3SC2)c1,2.5*,0.9,6.5,1.8,1.7
O=C1C2C3C=CC(C3)C2C(=O)N1c1n[nH]c(CCc2ccccc2)n1 (stereo not drawn),0.8,1,2.1,68.0*,0.9
CC1(C)Cc2ccccc2C2CC(O)C(=O)N21 (stereo not drawn),2*,1,-2.6,-11.0,1.4
COc1ccc(OC)c(/C=N/NC(=O)CC(=O)NCc2ccccc2)c1,1.1,1.1,-5.4,-7.5,0.9
Brc1ccc(-c2nn3c(-c4ccco4)nnc3s2)o1,2*,1,-1.2,-6.8,1.1
Fc1ccc(C(c2nnnn2C2CCCC2)N2CCN(Cc3ccncc3)CC2)cc1 (stereo not drawn),1.2,1.1,-7.0,-14.8,1.1
Cc1ccc2[nH]c(=O)c(CN(Cc3nnnn3Cc3ccccc3)C3CCCC3)cc2c1,0.8,1,-1.4,-3.4,0.8
